In brackets after ≈: the same amount, converted by molar mass. Activity calls are given as the source filed them. No cut-off for these calls is given here. Where only a bound is given, the exact number is not on record here.

The subject of data set [1] is 3T3-L1. The data set can be described thus: Lipid lowering activity in mouse 3T3-L1 cells assessed as reduction in adipogenic cocktail-induced triglyceride levels […] incubated for 6 days by GPO-POD assay relative to control. The settings on record: time 6 day. Details: scale not given: the % may be the effect or the level left. The data set is classed as functional.

Data set [2] has as its system 3T3-L1. The data set can be described thus: Inhibition of mouse 3T3-L1 cells adipocyte differentiation assessed as reduction in adipogenic cocktail-induced C/EBPbeta mRNA expression at 1 mM after 24 hrs by RT-qPCR analysis. The data set is classed as functional, cell-based. In short, it runs like this:
(§1)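 Confluent 3T3-L1 preadipocytes received differentiation cocktail (0.5 mM IBMX, 100 ng/mL dexamethasone, 2 µg/mL insulin) with compound (0.01–1 µM; metformin 1 mM) for 24 h. mRNA was measured by SYBR Green RT-qPCR (30 cycles), normalized to β-actin, with the differentiated control set to 1. N = 4 independent experiments.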
(In general: Real-time PCR tracks product formation cycle by cycle.)

Data set [3] has as its system 3T3-L1. The data set can be described thus: Inhibition of mouse 3T3-L1 cells adipocyte differentiation assessed as reduction in adipogenic cocktail-induced C/EBPdelta mRNA expression at 1 mM after 24 hrs by RT-qPCR analysis. Format: functional, cell-based. Summed up: as §1
The subject of data set [4] is 3T3-L1. The data set can be described thus: Inhibition of mouse 3T3-L1 cells adipocyte differentiation assessed as reduction in adipogenic cocktail-induced C/EBPalpha mRNA expression at 1 mM after 24 hrs by RT-qPCR analysis. Format: functional, cell-based. Summed up:
as §1

Data set [5] relates to 3T3-L1. The data set can be described thus: Inhibition of mouse 3T3-L1 cells adipocyte differentiation assessed as reduction in adipogenic cocktail-induced PPARgamma mRNA expression at 1 mM after 24 hrs by RT-qPCR analysis. Format: functional, cell-based. In short, it runs like this: as §1
Data set [6] relates to 3T3-L1. The data set can be described thus: Activation of AMPK pathway in adipogenic cocktail-induced mouse 3T3-L1 cells assessed as increase in phosphorylation AMPKalpha at Thr172 residue after 24 hrs by Western blot analysis. The data set is classed as cell-based. The note with it: filed as activator. In short, it runs like this:
(§2)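 Confluent 3T3-L1 pre-adipocytes exposed to adipogenic cocktail for 24 h with or without compound (0, 0.01, 0.1, 1 µM); DMSO vehicle. Lysates analysed by SDS-PAGE/Western blot for pAMPKα (Thr-172), normalized to actin, Ctrl set as 1. N = 4 independent experiments.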
In general terms: Immunoblotting shows a protein as a band on a membrane.

Data set [7] relates to 3T3-L1. The data set can be described thus: Inhibition of mouse 3T3-L1 cells adipocyte differentiation assessed as reduction in adipogenic cocktail-induced C/EBPalpha protein expression after 24 hrs by Western blot analysis. The data set is classed as functional, cell-based. In short, it runs like this:
(§3)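 3T3-L1 preadipocytes were exposed to adipogenic cocktail with compound (0.3 or 1 µM) and harvested on day 1. Lysates were resolved by SDS-PAGE, immunoblotted (primary antibody overnight at 4 °C, HRP secondary) and quantified by densitometry normalized to actin.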

The test system of data set [8] is 3T3-L1. Briefly: Inhibition of mouse 3T3-L1 cells adipocyte differentiation assessed as reduction in adipogenic cocktail-induced PPARgamma protein expression after 24 hrs by Western blot analysis. Format: functional, cell-based. In short, it runs like this:
as §3

In data set [9] the test system is 3T3-L1. Briefly: Inhibition of mouse 3T3-L1 cells adipocyte differentiation assessed as reduction in adipogenic cocktail-induced SREBP-1c protein expression after 24 hrs by Western blot analysis. Format: functional, cell-based. Summed up:
as §3

Data set [10] concerns 3T3-L1. Briefly: Inhibition of mouse 3T3-L1 cells adipocyte differentiation assessed as reduction in adipogenic cocktail-induced SCD1 protein expression after 6 days by Western blot analysis. The settings on record: time 6.0 day. The data set is classed as functional, cell-based. In short, it runs like this:
(§4)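 3T3-L1 preadipocytes were differentiated with cocktail for 3 days, then insulin medium for 3 days, with compound (0.3 or 1 µM) present throughout. Cells were harvested on day 6 and proteins measured by Western blot, with densitometry normalized to actin.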

Data set [11] concerns 3T3-L1. The data set can be described thus: Inhibition of mouse 3T3-L1 cells adipocyte differentiation assessed as reduction in adipogenic cocktail-induced FAS protein expression after 6 days by Western blot analysis. The note with it: time 6.0 day. Format: functional, cell-based. Summed up:
as §4

For data set [12], the system named is 3T3-L1. The data set can be described thus: Inhibition of mouse 3T3-L1 cells adipocyte differentiation assessed as reduction in adipogenic cocktail-induced ACC protein expression after 6 days by Western blot analysis. The note with it: time 6.0 day. The data set is classed as functional, cell-based. Summed up:
as §4

In data set [13] the test system is C2C12. The data set can be described thus: Activation of AMPK pathway in mouse C2C12 cells assessed as increase in glucose uptake at 1 mM after 6 hrs by 2-NBDG/Hoechst 33342 staining based Confocal microscopic method. The settings on record: filed as activator. The data set is classed as cell-based. In short, it runs like this:
(§5)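 C2C12 myoblasts kept in DMEM with 10% FBS and 1% penicillin/streptomycin at 37 °C under 5% CO2.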

The subject of data set [14] is C2C12. The data set can be described thus: Activation of AMPK pathway in mouse C2C12 cells assessed as increase in glucose uptake at 1 mM after 6 hrs in presence of insulin by 2-NBDG/Hoechst 33342 staining based Confocal microscopic method. Format: cell-based. The settings on record: filed as activator. In short, it runs like this: as §5
Data set [15] concerns 3T3-L1. The data set can be described thus: Activation of AMPK pathway in mouse 3T3-L1 cells assessed as increase in number of mitochondria copy at 2 uM after 24 hrs by mito-tracker staining based Confocal microscopic method. The settings on record: filed as activator. In short, it runs like this: (§6)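 3T3-L1 cells grown in DMEM with 10% FBS at 37 °C and 5% CO2. After treatment, cells were stained for 30 min at 37 °C in the dark with 1 µM Mito-Tracker plus Hoechst 33342 (1:1000) and imaged by confocal microscopy (excitation 633 and 405 nm). Mitochondrial copy number was also taken as the mtDNA/nDNA ratio by PCR (cytochrome C versus 18S rRNA).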

Data set [16] relates to 3T3-L1. Briefly: Activation of AMPK pathway in mouse 3T3-L1 cells assessed as increase in number of mitochondria copy at 2 uM after 24 hrs in presence of compound C by mito-tracker staining based Confocal microscopic method. In short, it runs like this: as §6
In data set [17] the test system is Mus musculus. The data set can be described thus: Antiobesity activity in high fat diet-induced obese C57BL/6J mouse model assessed as decrease in body weight at 50 mg/kg, ip administered for every other days for 5 weeks. The data set is classed as functional. Set-up: scale not given: the % may be the effect or the level left.
Data set [18] has as its system 3T3-L1. Briefly: Lipid lowering activity in mouse 3T3-L1 cells assessed as reduction in adipogenic cocktail-induced triglyceride levels at 1 uM incubated for 6 days by GPO-POD assay relative to control. The data set is classed as functional. Details: scale not given: the % may be the effect or the level left. The note with it: time 6 day. In short, it runs like this: (§7)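 Confluent 3T3-L1 cells were treated from day 0 in cocktail (IBMX, dexamethasone, insulin) for 3 days, then re-dosed in insulin medium for 3 more days. For dose–response, concentrations were 0–10 µM (0.01, 0.1, 0.3, 1, 3, 10). On day 6, cells were lysed in 0.2% Triton X-100 and TG was measured by GPO-POD and normalized to BCA protein as % of control. EC50 was fitted from the dose–response. N = 4.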

The subject of data set [19] is 3T3-L1. Briefly: Lipid lowering activity in mouse 3T3-L1 cells assessed as reduction in adipogenic cocktail-induced triglyceride levels incubated for 6 days by GPO-POD assay. Format: functional, cell-based. Summed up: as §7
For data set [20], the system named is 3T3-L1. Briefly: Lipid lowering activity in mouse 3T3-L1 cells assessed as reduction in adipogenic cocktail-induced triglyceride levels at 1 uM incubated for 6 days by Oil-red O staining based assay. The data set is classed as functional, cell-based. The settings on record: time 6.0 day. In short, it runs like this: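 Differentiating 3T3-L1 cells were treated at 1 µM for 6 days, then washed with PBS and fixed in 4% formaldehyde for 1 h. Cells were stained with 0.3% Oil Red O for 30 min at room temperature in the dark and imaged at ×200.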

The subject of data set [21] is 3T3-L1. The data set can be described thus: Cytotoxicity against mouse 3T3-L1 cells assessed as change in LDH releasing level at 5 uM after 6 days by LDH releasing assay. The data set is classed as cell-based. The note with it: 3t3-l1, 144 h, time 6 day. In short, it runs like this: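 Differentiating 3T3-L1 cells were treated at 5 µM for 6 days. Plates were centrifuged and LDH activity in the supernatant was read at 490 nm. Release was expressed as fold = (treated − blank)/(control − blank), with untreated cells as blank and vehicle-differentiated control set to 1.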

Data set [22] relates to 3T3-L1. The data set can be described thus: Inhibition of mouse 3T3-L1 cells adipocyte differentiation assessed as reduction in adipogenic cocktail-induced C/EBPbeta mRNA expression after 24 hrs by RT-qPCR analysis. The data set is classed as functional, cell-based. The note with it: dose 0.01-1 µM. Summed up:
as §1

The subject of data set [23] is 3T3-L1. The data set can be described thus: Inhibition of mouse 3T3-L1 cells adipocyte differentiation assessed as reduction in adipogenic cocktail-induced C/EBPdelta mRNA expression after 24 hrs by RT-qPCR analysis. Format: functional, cell-based. The settings on record: dose 0.01-1 µM. Summed up: as §1
In data set [24] the test system is 3T3-L1. Briefly: Inhibition of mouse 3T3-L1 cells adipocyte differentiation assessed as reduction in adipogenic cocktail-induced C/EBPalpha mRNA expression after 24 hrs by RT-qPCR analysis. Format: functional, cell-based. The settings on record: dose 0.01-1 µM. In short, it runs like this:
as §1

Data set [25] relates to 3T3-L1. The data set can be described thus: Inhibition of mouse 3T3-L1 cells adipocyte differentiation assessed as reduction in adipogenic cocktail-induced PPARgamma mRNA expression after 24 hrs by RT-qPCR analysis. Format: functional, cell-based. The note with it: dose 0.01-1 µM. Summed up: as §1
The test system of data set [26] is 3T3-L1. The data set can be described thus: Activation of AMPK pathway in adipogenic cocktail-induced mouse 3T3-L1 cells assessed as increase in phosphorylation AMPKalpha at Thr172 residue at 0.01 to 1 uM after 24 hrs by Western blot analysis. The data set is classed as cell-based. The settings on record: filed as activator, dose 0.01-1 µM. Summed up: as §2
A short description of data set [27]: Stability in Sprague-Dawley rat liver microsomes assessed as remaining compound […] up to 60 mins in presence of NADPH by LC-MS/MS analysis. Format: ADME, Microsome. The note with it: read-out: Stabilty.
Data set [28] is described as follows: Stability in Sprague-Dawley rat liver microsomes assessed as rate constant […] up to 60 mins in presence of NADPH by LC-MS/MS analysis. Format: ADME, Microsome. In general terms: Liver microsomes are a subcellular fraction often used to study metabolism.
Data set [29] can be described thus: Half life in Sprague-Dawley rat liver microsomes assessed as rate constant […] up to 60 mins in presence of NADPH by LC-MS/MS analysis. The data set is classed as ADME, Microsome.
The nature of data set [30]: Intrinsic clearance in Sprague-Dawley rat liver microsomes assessed as rate constant […] up to 60 mins in presence of NADPH by LC-MS/MS analysis. The data set is classed as ADME, Microsome. The note with it: read-out: CLH.
The nature of data set [31]: Aqueous solubility in PBS buffer at pH 7.4 after 24 hrs. The data set is classed as physicochemical.

Regarding `CN(C)C(=N)NC(=N)N` [METFORMIN], the Activity in [1] is 60.3%. For the same compound, the inhibition entry in [2], in data set [3], in data set [4], in [5], in data set [7] and in data set [8] was “Active” each time. In addition, the inhibition result in data set [9], in data set [10], in [11] and in [12] was “Active” each time. For the same compound, the result in [6], in [13] and in data set [14] was Active.

On to `NC(=O)c1ncn([C@@H]2O[C@H](CO)[C@@H](O)[C@H]2O)c1N`, for which the result in [15] was Active. In data set [16], the outcome was inactive.

Regarding `O=Cc1c(-c2nc3ccccc3c(=O)[nH]2)[nH]c2ccccc12`, the Activity in data set [17] is recorded as 14.6%.

With `O=Cc1c(-c2nc(NCCCCN3CCCC3)c3ccccc3n2)[nH]c2ccccc12`, the Activity entry was “>=50%” in data set [18]; “Dose-dependent effect” in data set [19] (dose 1-5 µM, time 6.0 day); “Non-Toxic” in [21]. In data set [19] (3T3-L1, 144 h), the 50% effective concentration (EC50) (as a rule, the concentration giving half of the maximal effect) was 510 nM. In addition, the outcome in data set [20] and in [26] was Active. Further, the inhibition entry in data set [22], in data set [23], in [24] and in [25] was “Dose-dependent effect” each time. Also, the remaining at 1 h in data set [27] was 83.9%. Also, the k el at 1 h in data set [28] was 4.67e-05 s⁻¹. Moreover, the half-life (as a rule, the time in which the quantity being followed falls by half) in data set [29] is 4.13 h. For the same compound, the microsomal CLint in data set [30] was 2.8 µL/min/mg. The solubility (as a rule, the dissolved amount per volume that the medium holds) at 24 h in [31] worked out at 15.1 µg/mL (≈ 36.5 µM).

The record behind these values is ChEMBL document CHEMBL4732044, “Discovery of a promising agent IQZ23 for the treatment of obesity and related metabolic disorders” (Eur J Med Chem, 2020).
